Reference: paper PMC4718766 (Nature chemical biology, 2015)
Values belong to the compound of their own block, whether it stands above or below them.

Tests used:
HeLa cells [1] = experiment: Compound sensitivity testing; type: cell-based, human; details: for activity compared with (R)-DNMDP: cell viability, (R)-des-nitro analogues
Summary of the method: (§1)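 Cells per 384-well: A549 1000 (RPMI), HeLa 1000 (DMEM), MCF-7 500 (DMEM), PC3 4000 (F12-K), NCI-H2122 1000 (RPMI), NCI-H1563 1500 (RPMI); all with 10% FBS. Test compound added 24 h after plating, 48 h exposure. Readout: 25% CellTiter-Glo in PBS, 10 min, luminescence, normalized to DMSO. Dose curves: mean of 8 replicates ± s.d.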

PC3 cells = experiment: Compound sensitivity testing; type: cell-based; details: Homo sapiens, PC-3, 48 h
Summary of the method: as §1

A549 cells = experiment: Cell viability; type: cell-based; details: Homo sapiens, A549, 48 h
Summary of the method: as §1

[2] = tested on: 766 genomically characterized cancer cell lines; experiment: Large-scale cell-line viability measurements; type: cell-based, human; details: of 766 cancer cell lines, 72 hours, 66.4 µM to 2 nM
Summary of the method: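 500 cells/well in 1536-well plates, each line in its preferred medium; overnight incubation. Test compound acoustically dispensed at 16 concentrations, 66.4 µM–2 nM, 2-fold steps, in duplicate. After 72 h, ATP measured by CellTiter-Glo, normalized to media-only and DMSO wells. Curves fit to 2- or 3-parameter sigmoids. Sensitivity metric: AUC of optimal 8-point curve by numeric integration.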

NCI-H1734 cells = experiment: Cell viability; type: cell-based, human; details: NCI-H1734 versus A549, 48 hours
HeLa cells [3] = experiment: Caspase activity; type: cell-based, human; details: 48 hours (caspase), 36 hours (PARP)
Summary of the method: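 HeLa cells (1000/well, 384-well) in growth medium with 10% FBS; test compound added 24 h after plating. Caspase: 48 h exposure, Caspase-Glo added, luminescence read. PARP: 36 h exposure to test compound or staurosporine; NP-40 lysis; immunoblot for PARP (1:1000) and actin (1:20,000), infrared imaging.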

234 kinases = experiment: Millipore KinaseProfiler panel; type: biochemical, human; details: 10 µM DNMDP
NCI-H1563 cells = experiment: Compound sensitivity testing; type: cell-based; details: Homo sapiens, NCI-H1563, 48 h
Summary of the method: as §1

NCI-H2122 cells = experiment: Compound sensitivity testing; type: cell-based; details: Homo sapiens, NCI-H2122, 48 h
Summary of the method: as §1

MCF7 cells = experiment: Compound sensitivity testing; type: cell-based; details: Homo sapiens, MCF7, 48 h
Summary of the method: as §1

[4] = tested on: PDE3A complex with V5-tagged SIRT7 and SLFN12; experiment: PDE3A immunoprecipitation and V5 immunoblot; type: cell-based, human; details: HeLa, 10 µM, 4 hours, co-immunoprecipitation
Summary of the method: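 HeLa cells transfected with V5-tagged SIRT7, SLFN12 or GFP constructs. At 72 h, treated 4 h with 10 µM test compound or trequinsin. Lysis in ModRipa (1% NP-40, 50 mM Tris-HCl pH 7.8, 150 mM NaCl, 0.1% deoxycholate, 1 mM EDTA). 2 mg lysate with 1 µg anti-PDE3A overnight at 4 °C, then Protein A/G beads 1 h. LDS elution; immunoblots for V5 (1:5000) and PDE3A (1:1000).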

HeLa cells [5] = experiment: Rescue of DNMDP induced cytotoxicity; type: cell-based, human; details: 48 hours; for rescue of DNMDP cytotoxicity: DNMDP in combination, dose response; for rank in bioactives screen for rescue of cell death induced by DNMDP: 20 µM compound with 30 nM DNMDP, 1600 compounds; for competition with DNMDP (rescue): up to 10 µM
Summary of the method: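 HeLa cells (1000/well, 384-well) in DMEM with 10% FBS and 1% Pen/Strep. 24 h after plating, 1600 bioactives added at 20 µM together with cytotoxic agent at 30 nM final; 48 h incubation. Follow-up combinations used indicated PDE3/pan-PDE inhibitor concentrations with single data points. CellTiter-Glo viability expressed as percentage of untreated DMSO control.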

PDE3 = details: read-out: PDE3 IC50; cited from earlier work
PDE3A = PDE3A (Homo sapiens, UniProt Q14432); experiment: Linker-affinity purification with DNMDP-2L resin and PDE3A immunoblot; type: binding; details: HeLa cell lysate, 10 µM competitor
Summary of the method: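 200 µg lysate incubated 4 h with resin-coupled linker analogue, competitor compounds added beforehand. Three washes in buffer with 10 µM compound. Bound protein resolved by SDS-PAGE; anti-PDE3A immunoblot (1:1000, overnight, 4 °C); infrared detection.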

Chain of PDE3A (Q14432 whole entry): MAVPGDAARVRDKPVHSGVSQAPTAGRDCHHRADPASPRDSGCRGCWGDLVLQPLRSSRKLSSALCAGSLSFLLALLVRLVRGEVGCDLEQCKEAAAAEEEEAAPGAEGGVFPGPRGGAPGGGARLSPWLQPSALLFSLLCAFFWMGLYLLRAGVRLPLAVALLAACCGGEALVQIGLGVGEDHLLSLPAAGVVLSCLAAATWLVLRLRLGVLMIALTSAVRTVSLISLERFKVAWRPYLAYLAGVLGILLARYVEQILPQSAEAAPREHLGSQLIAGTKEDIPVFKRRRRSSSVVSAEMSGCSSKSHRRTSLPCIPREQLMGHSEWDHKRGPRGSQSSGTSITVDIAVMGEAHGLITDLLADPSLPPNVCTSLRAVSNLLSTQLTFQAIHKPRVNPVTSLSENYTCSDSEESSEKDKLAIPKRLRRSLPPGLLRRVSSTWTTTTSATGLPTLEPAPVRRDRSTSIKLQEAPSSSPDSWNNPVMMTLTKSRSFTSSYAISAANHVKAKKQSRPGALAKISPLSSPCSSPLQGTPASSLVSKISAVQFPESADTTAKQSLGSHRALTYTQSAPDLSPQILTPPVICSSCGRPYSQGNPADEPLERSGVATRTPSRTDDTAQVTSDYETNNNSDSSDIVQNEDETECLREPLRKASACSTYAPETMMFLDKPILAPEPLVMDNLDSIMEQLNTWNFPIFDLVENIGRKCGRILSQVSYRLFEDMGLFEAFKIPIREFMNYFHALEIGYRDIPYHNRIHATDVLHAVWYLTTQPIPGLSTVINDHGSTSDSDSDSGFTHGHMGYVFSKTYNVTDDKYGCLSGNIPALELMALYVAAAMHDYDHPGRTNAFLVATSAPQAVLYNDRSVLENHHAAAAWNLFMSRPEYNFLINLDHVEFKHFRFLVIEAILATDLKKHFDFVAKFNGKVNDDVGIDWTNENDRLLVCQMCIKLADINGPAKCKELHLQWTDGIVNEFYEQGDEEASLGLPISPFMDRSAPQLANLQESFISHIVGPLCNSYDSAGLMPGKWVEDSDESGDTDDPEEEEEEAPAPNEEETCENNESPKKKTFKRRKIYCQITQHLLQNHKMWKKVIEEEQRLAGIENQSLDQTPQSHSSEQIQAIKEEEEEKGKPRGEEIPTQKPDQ

EC50 (HeLa cells [1]; Homo sapiens, HeLa, 48 h): 10 to 100 nM | EC50 (PC3 cells): > 1000 nM | EC50 (A549 cells): > 1000 nM | kinase inhibition across 234 kinases (234 kinases): no kinase inhibition | EC50 (NCI-H1563 cells): 10 to 100 nM | EC50 (NCI-H2122 cells): 10 to 100 nM | EC50 (MCF7 cells): > 1000 nM
Compound: CCN(CC)c1ccc(C2=NNC(=O)CC2C)cc1[N+](=O)[O-] (stereo not shown) [DNMDP, 6-(4-(diethylamino)-3-nitrophenyl)-5-methyl-4,5-dihydropyridazin-3(2H)-one]
EC70 concentration (HeLa cells [1]; HeLa, 48 hours): 30 nM | number of cell lines sensitive with a robust Z-score lower than -4 [2]: 22 cell lines | selective toxicity in dose-response retest (NCI-H1734 cells): specifically toxic to the NCI-H1734 cell line | induction of apoptosis (caspase activity, PARP cleavage) (HeLa cells [3]): undergo apoptosis | complex formation of V5-tagged SIRT7 and SLFN12 with PDE3A [4]: enhanced complex formation

Compound: CCN(CCOCCOCCNC(=O)OC(C)(C)C)c1ccc(C2=NNC(=O)C[C@H]2C)cc1 [DNMDP-2L]
rescue of DNMDP cytotoxicity (HeLa cells [5]): same DNMDP cytotoxicity rescue phenotype as non-cytotoxic PDE3 inhibitors

Compound: CCN(CC)c1ccc(C2=NNC(=O)C[C@H]2C)cc1 [DNMDP-2]
activity compared with (R)-DNMDP (HeLa cells [1]): tested similarly to (R)-DNMDP

Compound: CCN(CC)c1ccc(C2=NNC(=O)CC2C)cc1 (stereo not shown) [DNMDP-3]
activity compared with (R)-DNMDP (HeLa cells [1]): tested similarly to (R)-DNMDP

Compound: CN(C(=O)CCCOc1ccc2[nH]c(=O)ccc2c1)C1CCCCC1 [cilostamide]
rescue of DNMDP cytotoxicity (HeLa cells [5]): able to rescue DNMDP cytotoxicity in a dose-dependent manner

Compound: O=C1CCc2cc(OCCCCc3nnnn3C3CCCCC3)ccc2N1 [cilostazol]
rank in bioactives screen for rescue of cell death induced by DNMDP (HeLa cells [5]): three most potent compounds

Compound: OCCN(CCO)c1nc(N2CCCCC2)c2nc(N(CCO)CCO)nc(N3CCCCC3)c2n1 [dipyridamole]
competition with DNMDP (rescue) (HeLa cells [5]): not effective competitors

Compound: CC(C)C(=O)c1c(C(C)C)nn2ccccc12 [idubilast]
competition with DNMDP (rescue) (HeLa cells [5]): not effective competitors

Compound: C[C@@H]1CC(=O)NN=C1c1ccc(NN=C(C#N)C#N)cc1 [levosimendan]
rank in bioactives screen for rescue of cell death induced by DNMDP (HeLa cells [5]): three most potent compounds | rescue of DNMDP cytotoxicity (HeLa cells [5]): able to rescue DNMDP cytotoxicity in a dose-dependent manner

Compound: Cc1[nH]c(=O)c(C#N)cc1-c1ccncc1 [milrinone]
rank in bioactives screen for rescue of cell death induced by DNMDP (HeLa cells [5]): three most potent compounds | rescue of DNMDP cytotoxicity (HeLa cells [5]): able to rescue DNMDP cytotoxicity in a dose-dependent manner

Compound: CCCc1nn(C)c2c(=O)[nH]c(-c3cc(S(=O)(=O)N4CCN(C)CC4)ccc3OCC)nc12 [sildenafil]
competition with DNMDP (rescue) (HeLa cells [5]): not effective competitors

blocking of PDE3A binding to the tethered linker analogue (PDE3A): blocked
Compound: COc1cc2c(cc1OC)-c1c/c(=N\c3c(C)cc(C)cc3C)n(C)c(=O)n1CC2 [trequinsin]
effect on HeLa cell viability (HeLa cells [1]; HeLa, up to 10 µM, 48 hours): did not affect HeLa cell viability in any detectable way | IC50 (PDE3): 0.25 nM

Compound: CCCc1nc(C)c2c(=O)[nH]c(-c3cc(S(=O)(=O)N4CCN(CC)CC4)ccc3OCC)nn12 [vardenafil]
competition with DNMDP (rescue) (HeLa cells [5]): not effective competitors
